The inhibition in vivo is the percentage by which the read-out fell short of the control. Broadly, the ED50 is the dose that gives a 50% effect, or the effect in half of the subjects. Usually LD50 stands for the dose at which mortality reaches 50%. Read a low LD50 as greater toxicity.

The text below walks through data of ChEMBL document CHEMBL3272316, “Oxime ether derivatives, a new class of nonsteroidal antiinflammatory compounds” (J Med Chem, 1977).

SMILES strings stand for the structures. Some results are limits rather than exact numbers.

The first series has as its system Rattus norvegicus. Kind of series: Antiinflammatory activity in rat assessed as inhibition of carrageenan-induced paw edema at 50 mg/kg, po administered 1 hr prior challenge measured 3 hrs post challenge.
Conditions: not given
The class given is functional. The method, boiled down: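 Rats of 180-220 g, four per group, were given 50 mg/kg orally in 1% tragacanth vehicle 1 h before intraplantar injection of 0.05 mL of 1% carrageenan. Hind-paw edema was measured 3 h after injection and reported as percent inhibition (Winter method).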
In general terms: The carrageenan paw model is a standard test of acute inflammation.
Take `C/C(=N\OCC(=O)O)c1ccccc1C(=O)O`: the inhibition in vivo at 50 mg/kg was less than 20%.
Turning to `C/C(=N\OCC(=O)O)c1ccccc1`, the inhibition in vivo at 50 mg/kg was less than 20%.
Still for that read-out and setting: with `C/C(=N\OCC(=O)O)c1ccccc1Cl` the figure was less than 20%.
Still for that read-out and setting: the value for `C/C(=N\OCC(=O)O)c1ccccc1O` was less than 20%.
For `C/C(=N\OCC(=O)O)c1cccc(Cl)c1`, the inhibition in vivo at 50 mg/kg came out at 20%.
Same read-out and setting: the value for `C/C(=N\OCC(=O)O)c1ccc(C)cc1` was 20%; that for `C/C(=N\OCC(=O)O)c1ccc(C(C)(C)C)cc1` was less than 20%.
Still for that read-out and setting: with `C/C(=N\OCC(=O)O)c1ccc(CC2CCCCC2)cc1` the figure was less than 20%; with `C/C(=N\OCC(=O)O)c1ccc(C2CC2)cc1`, less than 20%; with `C/C(=N\OCC(=O)O)c1ccc(C#N)cc1`, less than 20%.
For `C/C(=N\OCC(=O)O)c1ccc(O)cc1`, the inhibition in vivo at 50 mg/kg is less than 20%.
Same read-out and setting: the value for `COc1ccc(/C(C)=N/OCC(=O)O)cc1` was less than 20%; that for `CSc1ccc(/C(C)=N/OCC(=O)O)cc1` was less than 20%.
The same measure, in the same setting: with `C/C(=N\OCC(=O)O)c1ccc(S(C)(=O)=O)cc1` the figure was 20%; with `C/C(=N\OCC(=O)O)c1ccc(N)cc1`, 20%.
Still for that read-out and setting: with `CC(=O)Nc1ccc(/C(C)=N/OCC(=O)O)cc1` the figure was less than 20%; with `C/C(=N\OCC(=O)O)c1ccc(N(C)C)cc1`, less than 20%.
Take `C/C(=N\OCC(=O)O)c1ccc([N+](=O)[O-])cc1`: the inhibition in vivo at 50 mg/kg is less than 20%.
On the same count and under the same terms, the value for `C/C(=N\OCC(=O)O)c1ccc(Cl)c(C)c1` was 20%; that for `C/C(=N\OCC(=O)O)c1ccc(C2CCCCC2)c(Cl)c1` was less than 20%.
With `C/C(=N\OCC(=O)O)c1ccc(F)c(N)c1`, the inhibition in vivo at 50 mg/kg turned out to be 20%.
Still for that read-out and setting: the value for `O=C(O)CO/N=C/c1ccccc1Cl` was less than 20%; that for `CN(C)c1ccc(/C=N/OCC(=O)O)cc1` was less than 20%; that for `O=C(O)CO/N=C/c1ccc([N+](=O)[O-])cc1` was less than 20%.
On the same count and under the same terms, the value for `C/C(=N\OCC(=O)OCCN(C)C)c1ccc(F)cc1` was 20%; that for `C/C(=N\OCC(N)=O)c1ccccc1` was less than 20%.
On the same count and under the same terms, the value for `C/C(=N\OCC(N)=O)c1ccc(F)cc1` was 20%.
With `CC/C(=N\OCC(=O)O)c1ccc(Cl)cc1`, the inhibition in vivo at 50 mg/kg is less than 20%.
Same read-out and setting: the value for `CCCCC/C(=N\OCC(=O)O)c1ccc(Cl)cc1` was less than 20%; that for `CC(C)=NOCC(=O)O` was 20%; that for `O=C(O)CO/N=C/c1cccc2ccccc12` was less than 20%.
Same read-out and setting: the value for `C/C(=N\OCC(=O)O)c1cccc2ccccc12` was 20%.
The same measure, in the same setting: with `C/C(=N\OCC(=O)O)c1c[nH]c2ccccc12` the figure was less than 20%.
For the compound `O=C(O)CON=C1CCCCC1`, the inhibition in vivo at 50 mg/kg was less than 20%.
On the same count and under the same terms, with `O=C(O)CO/N=C1\CCc2cc(Cl)ccc21` the figure was less than 20%; with `OCCO/N=C\c1ccc(Cl)cc1`, less than 20%; with `O=C(O)CO/N=C\c1ccc(Cl)s1`, less than 20%.
Still for that read-out and setting: the value for `C/C(=N/OCCO)c1ccc(Cl)s1` was less than 20%; that for `C/C(=N/OCC(=O)O)c1ccc(Cl)s1` was less than 20%.
Same read-out and setting: the value for `C/C(=C\CCC(=O)O)c1ccc(Cl)cc1` was less than 20%; that for `O=C(O)C#Cc1ccc(Cl)cc1` was less than 20%; that for `C/C(=N\NCC(=O)O)c1ccc(C2CCCCC2)c(Cl)c1` was less than 20%.
As to `C/C(=N\OCCCCO)c1ccc(Cl)cc1`, the inhibition in vivo at 50 mg/kg was less than 20%.
For the compound `C/C(=N\OCC(C)O)c1ccc(Cl)cc1` (configuration not stated), the inhibition in vivo at 50 mg/kg was less than 20%.

For another series, the system named is Rattus norvegicus. Kind of series: Antiinflammatory activity in po dosed rat assessed as inhibition of carrageenan-induced paw edema compound administered 1 hr prior challenge measured 3 hrs post challenge. The class given is functional.
Conditions: not given
Summed up: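 Rats of 180-220 g received oral doses in a series, in 1% tragacanth vehicle, 1 h before intraplantar injection of 0.05 mL of 1% carrageenan. Paw edema was measured at 3 h. ED50 (mg/kg) was derived graphically from the dose-inhibition curve, with 95% confidence limits by Finney's method for some compounds. Amines were tested as hydrochlorides.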
Regarding `C/C(=N\OCC(=O)O)c1ccc(Cl)cc1`, the ED50 was 28 mg/kg.
On the same count and under the same terms, with `C/C(=N\OCC(=O)O)c1ccc(F)cc1` the figure was 85 mg/kg; with `C/C(=N\OCC(=O)O)c1ccc(Br)cc1`, 27 mg/kg.
Turning to `C/C(=N\OCC(=O)O)c1ccc(C(F)(F)F)cc1`, the ED50 came out at 120 mg/kg.
On the same count and under the same terms, with `C/C(=N\OCC(=O)O)c1ccc(Cl)cc1Cl` the figure was 120 mg/kg.
Still for that read-out and setting: with `C/C(=N\OCC(=O)O)c1ccc(Cl)c(Cl)c1` the figure was 65 mg/kg; with `O=C(O)CO/N=C/c1ccc(Cl)cc1`, 45 mg/kg; with `O=C(O)CO/N=C/c1ccc(Br)cc1`, 46 mg/kg.
The same measure, in the same setting: with `COC(=O)CO/N=C(\C)c1ccc(Cl)cc1` the figure was 24 mg/kg.
As for `COC(=O)CO/N=C(\C)c1ccc(Br)cc1`, the ED50 is 14 mg/kg.
On the same count and under the same terms, with `C/C(=N\OCC(=O)OCCN(C)C)c1ccc(Br)cc1` the figure was 47 mg/kg; with `C/C(=N\OCC(=O)OCCN(C)C)c1ccc(Cl)c(Cl)c1`, 80 mg/kg.
The same measure, in the same setting: the value for `C/C(=N\OCC(N)=O)c1ccc(Cl)cc1` was 24 mg/kg; that for `C/C(=N\OCC(N)=O)c1ccc(Br)cc1` was 62 mg/kg; that for `C/C(=N\OCC(N)=O)c1ccc(Cl)c(Cl)c1` was 55 mg/kg.
Same read-out and setting: with `C/C(=N\OCC(=O)O)c1ccc(Cl)s1` the figure was 34 mg/kg.
As to `OCCO/N=C/c1ccc(Cl)cc1`, the ED50 worked out at 90 mg/kg.
For the compound `C/C(=N\OCCO)c1ccc(Cl)s1`, the ED50 was 60 mg/kg.
Same read-out and setting: the value for `C/C(=C\CC(=O)O)c1ccc(Cl)cc1` was 70 mg/kg.
Still for that read-out and setting: the value for `O=C(O)CN/N=C/c1ccc(Cl)cc1` was 25 mg/kg; that for `C/C(=N\NCC(=O)O)c1ccc(Cl)cc1` was 22 mg/kg.
Still for that read-out and setting: the value for `C/C(=N\OCCC(=O)O)c1ccc(Cl)cc1` was 80 mg/kg; that for `C/C(=N\OCCCC(=O)O)c1ccc(Cl)cc1` was 58 mg/kg; that for `C/C(=N\OCCCCCC(=O)O)c1ccc(Cl)cc1` was 92 mg/kg.
For `C/C(=N\OC(C)C(=O)O)c1ccc(Cl)cc1` (configuration not stated), the ED50 is 55 mg/kg.
Same read-out and setting: with `C/C(=N\OC(C)(C)C(=O)O)c1ccc(Cl)cc1` the figure was 42 mg/kg; with `CCOC(=O)CO/N=C(\C)c1ccc(Cl)cc1`, 32 mg/kg.
Same read-out and setting: the value for `CCCOC(=O)CO/N=C(\C)c1ccc(Cl)cc1` was 14 mg/kg; that for `C/C(=N\OCC(=O)OC(C)C)c1ccc(Cl)cc1` was 50 mg/kg.
On the same count and under the same terms, with `CNCCOC(=O)CO/N=C(\C)c1ccc(Cl)cc1.Cl` the figure was 26 mg/kg; with `C/C(=N\OCC(=O)OCCNC1CCCCC1)c1ccc(Cl)cc1.Cl`, 26 mg/kg; with `C/C(=N\OCC(=O)OCCN1CCOCC1)c1ccc(Cl)cc1.Cl`, 44 mg/kg.
`C/C(=N\OCC(=O)OCCN1CCN(C)CC1)c1ccc(Cl)cc1.Cl`: the ED50 was 54 mg/kg.
The same measure, in the same setting: the value for `C/C(=N\OCC(=O)OCC(C)(C)N(C)C)c1ccc(Cl)cc1.Cl` was 27 mg/kg; that for `C/C(=N\OCC(=O)OCCCCCCN(C)C)c1ccc(Cl)cc1` was 66 mg/kg; that for `CNC(=O)CO/N=C(\C)c1ccc(Cl)cc1` was 70 mg/kg.
As to `C/C(=N\OCC(=O)N(C)C)c1ccc(Cl)cc1`, the ED50 was found to be 120 mg/kg.
Same read-out and setting: with `C/C(=N\OCCO)c1ccc(Cl)cc1` the figure was 29 mg/kg; with `CC(=O)OCCO/N=C(\C)c1ccc(Cl)cc1`, 43 mg/kg; with `C/C(=N\OCCOC(=O)C(C)(C)C)c1ccc(Cl)cc1`, 38 mg/kg.
On to `COC(=O)OCCO/N=C(\C)c1ccc(Cl)cc1`, for which the ED50 was found to be 33 mg/kg.
Still for that read-out and setting: with `C/C(=N\OCC(=O)OCCN(C)C)c1ccc(Cl)cc1` [CLOXIMATE] the figure was 34 mg/kg; with `CC(C)Cc1ccc(CC(=O)O)cc1` [IBUFENAC], 98 mg/kg.
Still for that read-out and setting: the value for `CC(C)Cc1ccc(C(C)C(=O)O)cc1` (configuration not stated) [IBUPROFEN] was 25 mg/kg.
Take `CCCCC1C(=O)N(c2ccccc2)N(c2ccccc2)C1=O` [PHENYLBUTAZONE]: the ED50 stood at 34 mg/kg.

System in another series: not listed separately
Kind of series: Toxicity in ip dosed mouse. The class given is organism-based. As to conditions: in vivo. Summed up: (§1)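 Mice; LD50 derived by Horn's method. Amine compounds were tested as hydrochloride salts, with one exception given as the free base.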
In the case of `C/C(=N\OCC(=O)OCCN(C)C)c1ccc(Cl)cc1` [CLOXIMATE], the median lethal dose (LD50) is greater than 320 mg/kg.

System in a further series: not listed separately
The experiment in a line: Toxicity in po dosed mouse. The class given is organism-based. The following applies: in vivo. Summed up: as §1
The compound `C/C(=N\OCC(=O)OCCN(C)C)c1ccc(Cl)cc1` [CLOXIMATE] showed an LD50 greater than 1000 mg/kg.

The subject of the next series is Mus musculus. The experiment in a line: Neurotoxicity in ip dosed mouse. The class given is toxicity, organism-based. The following applies: in vivo. Summed up: (§2)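 Mice were assessed by a modified Irwin observational method.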
The compound `C/C(=N\OCC(=O)OCCN(C)C)c1ccc(Cl)cc1` [CLOXIMATE] displayed a 50% effective dose (ED50) greater than 320 mg/kg.

For the next series, the system named is Mus musculus. The experiment in a line: Neurotoxicity in po dosed mouse. As to conditions: in vivo. The class given is toxicity, organism-based. The method, boiled down: as §2
`C/C(=N\OCC(=O)OCCN(C)C)c1ccc(Cl)cc1` [CLOXIMATE] showed an ED50 greater than 1000 mg/kg.

For a further series, the species on record is Rattus norvegicus. Kind of series: Toxicity in rat assessed as effects on gastrointestinal mucosa. The class given is organism-based, Intestinal mucosa. The following applies: in vivo.
Consider `C/C(=N\OCC(=O)OCCN(C)C)c1ccc(Cl)cc1` [CLOXIMATE], for which the Activity entry is “Non-toxic”.

The species named for a further series is Canis familiaris. The experiment in a line: Toxicity in dog assessed as effects on gastrointestinal mucosa. The class given is organism-based, Canis lupus familiaris, Intestinal mucosa. The following applies: in vivo.
For the compound `C/C(=N\OCC(=O)OCCN(C)C)c1ccc(Cl)cc1` [CLOXIMATE], the Activity entry is reported as “Non-toxic”.

The species entered for the next series is Rattus norvegicus. Kind of series: Toxicity in rat assessed as effect on emptying rate of stomach. The class given is organism-based. The following applies: in vivo.
For the compound `C/C(=N\OCC(=O)OCCN(C)C)c1ccc(Cl)cc1` [CLOXIMATE], the Activity entry is listed as “Non-toxic”.

The species entered for the next series is Canis familiaris. Kind of series: Toxicity in dog assessed as effect on emptying rate of stomach. The class given is organism-based, Canis lupus familiaris. The following applies: in vivo.
Take `C/C(=N\OCC(=O)OCCN(C)C)c1ccc(Cl)cc1` [CLOXIMATE]: the Activity entry is “Non-toxic”.
